From PMC7668563 (International journal of molecular biology (Edmond, Okla.), 2020)
Read-outs that look alike come from different tables or passages of the source.

Columns and labels:
[1] = target: T1, apo-human transferrin (apo-hTf) (Homo sapiens, UniProt P02787); assay: Fluorescence quenching of apo-hTf; format: binding; conditions: for biomolecular quenching rate constant kq: kq=Ksv/τ0; for Stern-Volmer quenching constant Ksv / number of binding sites n: pH 7.4; for quenching association constant Ka: pH 7.4, modified Stern-Volmer
Outline: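 Intrinsic fluorescence of apo-hTf in Tris-HCl pH 7.4 was titrated with test compound (Tris-HCl/2% DMSO). Conditions: excitation 280 nm, emission 290–500 nm, slits 10/5 nm, 1.0 cm quartz cell, at 296, 303, 310 and 317 K, triplicate titrations. Intensities were corrected for inner filter effect using absorbances at excitation and emission wavelengths. Ksv came from Stern-Volmer plots of F0/F vs [Q]; kq = Ksv/τ0 (τ0 ~1.0×10−8); Ka and n came from the modified Stern-Volmer equation.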

[2] = target: T1, apo-human transferrin (apo-hTf); assay: Fluorescence resonance energy transfer; format: binding
Outline: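 Emission spectrum of 1.0×10−5 mol L−1 apo-hTf and absorption spectrum of 1.0×10−5 mol L−1 test compound were recorded in 20 mM Tris-HCl pH 7.4 at room temperature, 260–450 nm, and their spectral overlap determined. E was calculated from apo-hTf fluorescence without and with equimolar test compound. R0 and donor–acceptor distance r came from Förster equations.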

[3] = system: human colorectal adenocarcinoma cell line, HT-29; conditions: read-out: IC50 (±SD), HT-29, ref 21; cited from earlier work
[4] = target: T1, apo-human transferrin (apo-hTf); assay: Far-UV circular dichroism titration of apo-hTf, secondary structure content
Outline: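 Apo-hTf (4.0×10−7 mol L−1) in 2 mM Tris-HCl pH 7.4 was titrated with a 1.0×10−3 mol L−1 stock of test compound in Tris-HCl/2% DMSO, to final 0–2.4×10−6 mol L−1. Far-UV CD was recorded from 190–250 nm under nitrogen in a 1.0 cm cell: six scans at 100 nm/min. Baseline was buffer ± DMSO at room temperature. α-Helix was derived from MRE at 208 nm; β-sheet and random coil by the CD-RRG method.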

[5] = target: T1, apo-human transferrin (apo-hTf); assay: Thermodynamic parameters of apo-hTf complex formation; format: binding
Outline: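 Ksv values were obtained from apo-hTf fluorescence quenching at pH 7.4 at 296, 303, 310 and 317 K. ΔH°, ΔS° and ΔG° were derived from linear regression of ln(Ksv) vs 1/T (Van't Hoff equation).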

[6] = system: human breast adenocarcinoma cell line, MCF-7; conditions: cited from earlier work
[7] = target: T1, apo-human transferrin (apo-hTf); assay: UV-Vis absorbance titration of apo-hTf; format: binding

T1 sequence (P02787 20-698): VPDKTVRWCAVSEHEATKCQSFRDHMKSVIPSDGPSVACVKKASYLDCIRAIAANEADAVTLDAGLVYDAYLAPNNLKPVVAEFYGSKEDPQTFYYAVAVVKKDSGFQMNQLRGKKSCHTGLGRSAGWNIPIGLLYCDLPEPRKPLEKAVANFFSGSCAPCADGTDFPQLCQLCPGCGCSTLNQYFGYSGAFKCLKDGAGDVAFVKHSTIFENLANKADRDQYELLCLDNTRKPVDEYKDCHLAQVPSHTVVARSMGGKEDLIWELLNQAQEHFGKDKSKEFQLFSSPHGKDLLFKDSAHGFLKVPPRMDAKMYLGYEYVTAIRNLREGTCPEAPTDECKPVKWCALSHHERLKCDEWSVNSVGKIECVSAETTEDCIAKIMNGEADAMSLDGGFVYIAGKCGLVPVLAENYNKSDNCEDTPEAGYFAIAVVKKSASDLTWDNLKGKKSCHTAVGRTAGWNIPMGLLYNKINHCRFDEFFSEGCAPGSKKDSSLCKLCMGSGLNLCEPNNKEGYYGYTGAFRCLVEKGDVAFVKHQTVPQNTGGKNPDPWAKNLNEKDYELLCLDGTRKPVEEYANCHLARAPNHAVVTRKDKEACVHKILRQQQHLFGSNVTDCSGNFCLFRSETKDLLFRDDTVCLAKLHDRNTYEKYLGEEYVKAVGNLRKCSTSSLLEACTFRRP

Compound: [Cl-].[Cl-].[Mo+4].c1cc[cH-]c1.c1cc[cH-]c1 [Cp2MoCl2]
- biomolecular quenching rate constant kq ([1]; 296 K): 1.51e+11 M⁻¹ s⁻¹
- Stern-Volmer quenching constant Ksv ([1]; 296 K): 1510 M⁻¹
- number of binding sites n ([1]; 296 K): 1.26
- quenching association constant Ka ([1]; 296 K): 19300 M⁻¹
- biomolecular quenching rate constant kq ([1]; 303 K): 1.59e+11 M⁻¹ s⁻¹
- Stern-Volmer quenching constant Ksv ([1]; 303 K): 1590 M⁻¹
- number of binding sites n ([1]; 303 K): 1.23
- quenching association constant Ka ([1]; 303 K): 15800 M⁻¹
- biomolecular quenching rate constant kq ([1]; 310 K): 1.81e+11 M⁻¹ s⁻¹
- Stern-Volmer quenching constant Ksv ([1]; 310 K): 1810 M⁻¹
- number of binding sites n ([1]; 310 K): 1.19
- quenching association constant Ka ([1]; 310 K): 12100 M⁻¹
- biomolecular quenching rate constant kq ([1]; 317 K): 2.05e+11 M⁻¹ s⁻¹
- Stern-Volmer quenching constant Ksv ([1]; 317 K): 2050 M⁻¹
- number of binding sites n ([1]; 317 K): 1.16
- quenching association constant Ka ([1]; 317 K): 9500 M⁻¹
- Förster critical energy transfer distance R0 ([2]; k^2=2/3, n=1.336, ØD=0.118): 3.38 nm
- binding distance r (donor-acceptor) ([2]; k^2=2/3, n=1.336, ØD=0.118): 4.44 nm
- efficiency of energy transfer E ([2]; room temperature, 1.0×10^−5 mol L^−1 each): 0.162
- IC50 [3]: 2600 µM
- other secondary structure content of apo-hTf ([4]; compound concentration 0.4 (M)): 19.3%
- random coil content of apo-hTf ([4]; compound concentration 0.4 (M)): 33.9%
- α-helix content of apo-hTf ([4]; compound concentration 0.4 (M)): 28.7%
- β-sheet content of apo-hTf ([4]; compound concentration 0.4 (M)): 18.1%
- other secondary structure content of apo-hTf ([4]; compound concentration 0.8 (M)): 19.4%
- random coil content of apo-hTf ([4]; compound concentration 0.8 (M)): 34%
- α-helix content of apo-hTf ([4]; compound concentration 0.8 (M)): 28.3%
- β-sheet content of apo-hTf ([4]; compound concentration 0.8 (M)): 18.3%
- other secondary structure content of apo-hTf ([4]; compound concentration 1.2 (M)): 19.9%
- random coil content of apo-hTf ([4]; compound concentration 1.2 (M)): 34.1%
- α-helix content of apo-hTf ([4]; compound concentration 1.2 (M)): 27.6%
- β-sheet content of apo-hTf ([4]; compound concentration 1.2 (M)): 18.4%
- other secondary structure content of apo-hTf ([4]; compound concentration 1.6 (M)): 20%
- random coil content of apo-hTf ([4]; compound concentration 1.6 (M)): 34.3%
- α-helix content of apo-hTf ([4]; compound concentration 1.6 (M)): 27.1%
- β-sheet content of apo-hTf ([4]; compound concentration 1.6 (M)): 18.6%
- other secondary structure content of apo-hTf ([4]; compound concentration 2 (M)): 20.1%
- random coil content of apo-hTf ([4]; compound concentration 2 (M)): 34.5%
- α-helix content of apo-hTf ([4]; compound concentration 2 (M)): 26.5%
- β-sheet content of apo-hTf ([4]; compound concentration 2 (M)): 18.9%
- other secondary structure content of apo-hTf ([4]; compound concentration 2.4 (M)): 20.2%
- random coil content of apo-hTf ([4]; compound concentration 2.4 (M)): 34.7%
- α-helix content of apo-hTf ([4]; compound concentration 2.4 (M)): 25.8%
- β-sheet content of apo-hTf ([4]; compound concentration 2.4 (M)): 19.3%
- ∆G° ([5]; 296 K): -4.293 kcal/mol
- ∆G° ([5]; 303 K): -4.46 kcal/mol
- ∆G° ([5]; 310 K): -4.625 kcal/mol
- ∆G° ([5]; 317 K): -4.792 kcal/mol
- ∆H° ([5]; pH 7.4, from Ksv at 296-317 K): 2.768 kcal/mol
- ∆S° ([5]; pH 7.4, from Ksv at 296-317 K): 99.78 J/mol K
- IC50 (±SD), MCF-7 [6]: proliferative activity
- IC50 (±SD), MCF-7 ([6]; listed as Cp^2MoCl^2): Proliferative[21],[68]
- Ka at 280 nm ([7]; absorbance at 280 nm): 3060 M⁻¹
- Ka at 361 nm ([7]; absorbance at 361 nm): 3090 M⁻¹
- Association constants, Ka, 280 nm ([7]; absorbance of apo-hTf at 280 nm, pH 7.4): 3.06 10^3 M^−1
- Association constants, Ka, 361 nm ([7]; absorbance of apo-hTf at 361 nm, pH 7.4): 3.09 10^3 M^−1
